# ChEMBL document CHEMBL4145443, “Synthesis, β-hematin inhibition studies and antimalarial evaluation of new dehydroxy isoquine derivatives against Plasmodium berghei: A promising antimalarial agent” (Eur J Med Chem, 2018)
# Assays:
# [1] = Hemolytic activity in human RBC after 45 mins by spectrophotometric method; assay type: ADME, cell-based, Erythrocyte; settings: red blood cells (erythrocytes)
# Summary of the method: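 Human RBCs from 50% Alsever's solution were spun at 800g for 10 min and washed three times in saline. Compounds (5-5000 µM) were incubated with a 2% final RBC suspension at 37°C for 45 min. Released haemoglobin was read at 550 nm, with water as the 100% lysis control and saline as the negative control. Result given as the concentration lysing half the RBCs.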
# [2] = Inhibition of acetate buffer-initiated beta-hematin polymerization measured after 48 hrs
# Summary of the method: (§1)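 Hemin chloride (4 mM in DMSO) was dispensed into plates with compound in DMSO (50-5 µM), in triplicate. Water or DMSO served as controls. Reaction was started with 0.2 M acetate buffer, pH 4.4, and run at 37 °C for 48 h. The pellet was centrifuged, washed twice with DMSO, dissolved in 0.2 N NaOH, diluted 1:2 in 0.1 N NaOH and read at 405 nm as % inhibition.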
# [3] = Inhibition of acetate buffer-initiated beta-hematin polymerization at 50 uM measured after 48 hrs relative to control; summary of the method: as §1
# [4] = Cytotoxicity against mouse peritoneal macrophages assessed as growth inhibition after 48 hrs by MTT assay; assay type: cell-based, Peritoneal macrophage; settings: read-out: LD50
# Summary of the method: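 Murine peritoneal macrophages plated at 5 × 10^4 cells/well in DMEM with 5 mM L-glutamine, 10% FBS and antibiotics, then incubated overnight at 5% CO2. Compounds added at varied concentrations in duplicate wells, 48 h further incubation. Viability read by MTT reduction as % of untreated controls. LD50 taken by non-linear regression of % viability vs log concentration.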
# Plasmodium berghei [5] = assay: Antimalarial activity against Plasmodium berghei ANKA infected in Balb/c mouse assessed as parasitemia at 20 mg/kg, ip qd administered for 4 days starting from 2 hrs post infection by Giemsa staining based microscopic method (reference value: 65.2 +/- 2.58%); assay type: functional
# Plasmodium berghei [6] = assay: Antimalarial activity against Plasmodium berghei ANKA infected in Balb/c mouse assessed as mouse survival time at 20 mg/kg, ip qd administered for 4 days starting from 2 hrs post infection (reference value: 6.8 +/- 0.7day); assay type: functional
# Summary of the method: (§2)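 Male Balb-C mice (18-22 g, n=6 per group) infected i.v. via caudal vein with 10^6 P. berghei-infected RBC. Treatment started 2 h post-infection, once daily i.p. for 4 days. Compounds dissolved in DMSO (0.1 M stock), diluted with 2% Saline-Tween 20. Saline-treated controls. Survival time recorded relative to saline group. Parasitemia by Giemsa-stained smears at day 4. Mean±SD.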
# Plasmodium berghei [7] = assay: Antimalarial activity against Plasmodium berghei ANKA infected in Balb/c mouse assessed as parasitemia at 25 mg/kg, ip qd administered for 4 days starting from 2 hrs post infection by Giemsa staining based microscopic method (reference value: 65.2 +/- 2.58%); assay type: functional
# Plasmodium berghei [8] = assay: Antimalarial activity against Plasmodium berghei ANKA infected in Balb/c mouse assessed as mouse survival time at 25 mg/kg, ip qd administered for 4 days starting from 2 hrs post infection (reference value: 6.8 +/- 0.7day); assay type: functional; summary of the method: as §2
SMILES,HC50 at 0.75 h [1] [mM],IC50 [2] [µM],inhibition [3] [%],CC50 at 48 h [4] [µM],Activity (Plasmodium berghei [5]) [%],Time (Plasmodium berghei [6]) [days],Activity (Plasmodium berghei [7]) [%],Time (Plasmodium berghei [8]) [days]
Clc1ccc2c(Nc3ccc(CN4CCOCC4)cc3)ccnc2c1,0.591,> 50,5.17,36.2,–,–,–,–
CCN(CC)Cc1ccc(Nc2ccnc3cc(Cl)ccc23)cc1,2.92,1.78,98.2,42.4,3.8,24.9,–,–
CC(C)(C)NCc1ccc(Nc2ccnc3cc(Cl)ccc23)cc1.Cl,1.49,1.66,98.6,47.1,4,25.8,–,–
CCN(CC)CCCC(C)Nc1ccnc2cc(Cl)ccc12 (stereo unspecified) [CHLOROQUINE],> 1.5,1.48,98.6,–,–,–,0.6,29.4
